{"source": "ChEMBL document CHEMBL1128339", "about": "“Discovery of 6,11-ethano-12,12-diaryl-6,11-dihydrobenzo[b]quinolizinium cations, a novel class of N-methyl-D-aspartate antagonists” (J Med Chem, 1995)", "key": {"[1]": {"species_on_record": "Mus musculus", "assay": "Inhibitory concentration against NMDA-induced cell death in cultured mouse cortical neurons", "type": "functional"}, "[2]": {"biological_target": "Glutamate NMDA receptor", "assay": "Binding affinity at TCP site of NMDA receptor was determined in rat brain homogenate by [3H]TCP displacement.", "type": "tissue-based"}, "[3]": {"biological_target": "Glutamate NMDA receptor (Rattus norvegicus) (UniProt P35439+Q00959+Q00960+Q00961+Q62645+Q8VHN2+Q9R1M7)", "assay": "Compound at 10 uM was tested for the inhibition of radioligand [3H]TCP binding to TCP site of NMDA receptor in rat brain homogenate", "type": "tissue-based"}, "[4]": {"system": "Mus musculus", "assay": "NMDA antagonistic activity was evaluated […] in cultured mouse cortical neurons by patch clamp recordings designed to measure closed state binding to NMDA receptor-ionophore complex at 100 uM", "type": "functional", "summary_of_the_method": "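Value is the percent inhibition of NMDA-induced current at 100 μM, under closed-channel conditions in mouse cortical neuronal cultures.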"}, "[5]": {"assay": "LogD value of the compound", "type": "physicochemical", "details": "octanol/water", "summary_of_the_method": "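LogD is the partition coefficient between octanol and pH 7.4 buffer. It was measured instrumentally by an outside laboratory.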"}, "[6]": {"species_on_record": "Mus musculus", "assay": "(§1) Ratio of IC50 value for closed channel binding to that of open channel binding.", "type": "functional"}, "[7]": {"system": "Mus musculus", "assay": "NMDA antagonistic activity was evaluated […] in cultured mouse cortical neurons by patch clamp recordings designed to measure closed state binding to NMDA receptor-ionophore complex", "type": "functional"}, "[8]": {"system": "Mus musculus", "assay": "NMDA antagonistic activity was evaluated […] in cultured mouse cortical neurons by patch clamp recordings designed to measure open state binding to NMDA receptor-ionophore complex", "type": "functional"}, "[9]": {"system": "Rattus norvegicus", "assay": "In vivo anti-ischemic activity was evaluated in a rat middle cerebral artery occlusion/ reperfusion model of focal ischemia at a dose of 6 mg/kg/h for 6.5 hr (iv, infusion)", "type": "functional", "summary_of_the_method": "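Rats underwent middle cerebral artery occlusion followed by reperfusion (focal ischemia). The drug was given by continuous intravenous infusion. The read-out was reduction in infarct volume (n = 15).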"}, "[10]": {"assay": "as §1", "type": "functional"}}, "data": [{"smiles": "c1ccc2c(c1)C1CC(c3cc[nH]n3)(c3cc[nH]n3)C2c2cccc[n+]21", "note": "(stereo not drawn)", "values": [{"measurement": "IC50", "setting": "[1]", "value": 271, "unit": "nM"}, {"measurement": "Ki", "setting": "[2]", "value": 13, "unit": "nM"}]}, {"smiles": "COc1ccc(C2(c3ccc(OC)cc3)CC3c4ccccc4C2c2cccc[n+]23)cc1", "note": "(stereo not drawn)", "values": [{"measurement": "Ki", "setting": "[2]", "value": 28100, "unit": "nM"}]}, {"smiles": "Fc1ccc(C2(c3ccc(F)cc3)CC3c4ccccc4C2c2cccc[n+]23)cc1", "note": "(stereo not drawn)", "values": [{"measurement": "Ki", "setting": "[2]", "value": 2210, "unit": "nM"}]}, {"smiles": "c1cncc(C2(c3cccnc3)CC3c4ccccc4C2c2cccc[n+]23)c1", "note": "(stereo not drawn)", "values": [{"measurement": "Ki", "setting": "[2]", "value": 2270, "unit": "nM"}]}, {"smiles": "Clc1ccc(C2(c3ccc(Cl)cc3)CC3c4ccccc4C2c2cccc[n+]23)cc1", "note": "(stereo not drawn)", "values": [{"measurement": "inhibition", "setting": "[3]", "value": 45, "unit": "%"}]}, {"smiles": "[Cl-].c1ccc2c(c1)C1CC(c3ccoc3)(c3ccoc3)C2c2cccc[n+]21", "note": "(stereo not drawn)", "values": [{"measurement": "Inhibition", "setting": "[4]", "value": 12, "unit": "%"}, {"measurement": "logD", "setting": "[5]; read-out: logD", "value": -3.41}, {"measurement": "Ratio", "setting": "[6]", "value": ">700"}, {"measurement": "IC50", "setting": "[7]", "value": "> 100000", "unit": "nM"}, {"measurement": "IC50", "setting": "[8]", "value": 140, "unit": "nM"}, {"measurement": "IC50", "setting": "[1]", "value": 39, "unit": "nM"}, {"measurement": "inhibition in vivo at 6 mg/kg/h", "setting": "[9]", "value": 50, "unit": "%"}, {"measurement": "Ki", "setting": "[2]", "value": 1.8, "unit": "nM"}]}, {"smiles": "c1ccc2c(c1)C1CC(c3cncs3)(c3cncs3)C2c2cccc[n+]21", "note": "(stereo not drawn)", "values": [{"measurement": "Ki", "setting": "[2]", "value": 120, "unit": "nM"}]}, {"smiles": "c1ccc(C2(N3CCCCC3)CCCCC2)cc1", "note": "[PHENCYCLIDINE]", "values": [{"measurement": "logD", "setting": "[5]; read-out: logD", "value": 1.76}, {"measurement": "IC50", "setting": "[7]", "value": 13900, "unit": "nM"}, {"measurement": "Ratio", "setting": "[10]", "value": 51}, {"measurement": "IC50", "setting": "[8]", "value": 270, "unit": "nM"}]}, {"smiles": "COc1cccc(C2(c3cccc(OC)c3)CC3c4ccccc4C2c2cccc[n+]23)c1", "note": "(stereo not drawn)", "values": [{"measurement": "Ki", "setting": "[2]", "value": 41, "unit": "nM"}]}, {"smiles": "c1ccc(C2(c3ccccn3)CC3c4ccccc4C2c2cccc[n+]23)nc1", "note": "(stereo not drawn)", "values": [{"measurement": "Ki", "setting": "[2]", "value": 8.4, "unit": "nM"}]}, {"smiles": "c1ccc2c(c1)C1CC(c3ncc[nH]3)(c3ncc[nH]3)C2c2cccc[n+]21", "note": "(stereo not drawn)", "values": [{"measurement": "Ki", "setting": "[2]", "value": 1670, "unit": "nM"}]}, {"smiles": "Brc1cccc(C2(c3cccc(Br)c3)CC3c4ccccc4C2c2cccc[n+]23)c1", "note": "(stereo not drawn)", "values": [{"measurement": "Ki", "setting": "[2]", "value": 185, "unit": "nM"}]}, {"smiles": "Clc1cccc(C2(c3cccc(Cl)c3)CC3c4ccccc4C2c2cccc[n+]23)c1", "note": "(stereo not drawn)", "values": [{"measurement": "Ki", "setting": "[2]", "value": 104, "unit": "nM"}]}, {"smiles": "c1ccc2c(c1)C1CC(c3cocn3)(c3cocn3)C2c2cccc[n+]21", "note": "(stereo not drawn)", "values": [{"measurement": "Ki", "setting": "[2]", "value": 93, "unit": "nM"}]}, {"smiles": "c1ccc2c(c1)C1CC(c3ccncc3)(c3ccncc3)C2c2cccc[n+]21", "note": "(stereo not drawn)", "values": [{"measurement": "inhibition", "setting": "[3]", "value": 54, "unit": "%"}]}, {"smiles": "C[C@]12N[C@H](Cc3ccccc31)c1ccccc12", "note": "[DIZOCILPINE]", "values": [{"measurement": "logD", "setting": "[5]; read-out: logD", "value": 1.79}, {"measurement": "IC50", "setting": "[7]", "value": 5800, "unit": "nM"}, {"measurement": "IC50", "setting": "[8]", "value": 100, "unit": "nM"}, {"measurement": "IC50", "setting": "[1]", "value": 67, "unit": "nM"}]}, {"smiles": "Brc1ccc(C2(c3ccc(Br)cc3)CC3c4ccccc4C2c2cccc[n+]23)cc1", "note": "(stereo not drawn)", "values": [{"measurement": "inhibition", "setting": "[3]", "value": 22, "unit": "%"}]}, {"smiles": "c1ccc(C2(c3ccccc3)CC3c4ccccc4C2c2cccc[n+]23)cc1", "note": "(stereo not drawn)", "values": [{"measurement": "IC50", "setting": "[1]", "value": 197, "unit": "nM"}, {"measurement": "Ki", "setting": "[2]", "value": 8.2, "unit": "nM"}]}, {"smiles": "c1csc(C2(c3cccs3)CC3c4ccccc4C2c2cccc[n+]23)c1", "note": "(stereo not drawn)", "values": [{"measurement": "IC50", "setting": "[1]", "value": 23, "unit": "nM"}, {"measurement": "Ki", "setting": "[2]", "value": 2.1, "unit": "nM"}]}, {"smiles": "c1coc(C2(c3ccco3)CC3c4ccccc4C2c2cccc[n+]23)c1", "note": "(stereo not drawn)", "values": [{"measurement": "IC50", "setting": "[1]", "value": 36, "unit": "nM"}, {"measurement": "Ki", "setting": "[2]", "value": 1.9, "unit": "nM"}]}, {"smiles": "CCOC1(OCC)C2c3ccccc3C([n+]3ccccc32)C1(C)C.[Cl-]", "note": "(stereo not drawn)", "values": [{"measurement": "Inhibition", "setting": "[4]", "value": -8.5, "unit": "%"}, {"measurement": "logD", "setting": "[5]", "value": -4.08}, {"measurement": "Ratio", "setting": "[6]", "value": ">384"}, {"measurement": "IC50", "setting": "[7]", "value": "> 100000", "unit": "nM"}, {"measurement": "IC50", "setting": "[8]", "value": 260, "unit": "nM"}, {"measurement": "Ki", "setting": "[2]", "value": 5.3, "unit": "nM"}]}, {"smiles": "c1ccc2c(c1)C1CC(c3cc[nH]c3)(c3cc[nH]c3)C2c2cccc[n+]21", "note": "(stereo not drawn)", "values": [{"measurement": "IC50", "setting": "[1]", "value": 30, "unit": "nM"}, {"measurement": "Ki", "setting": "[2]", "value": 3.1, "unit": "nM"}]}, {"smiles": "c1ccc2c(c1)C1CC(c3ccsc3)(c3ccsc3)C2c2cccc[n+]21", "note": "(stereo not drawn)", "values": [{"measurement": "IC50", "setting": "[1]", "value": 45, "unit": "nM"}, {"measurement": "Ki", "setting": "[2]", "value": 1.8, "unit": "nM"}]}, {"smiles": "c1ccc2c(c1)C1CC(c3nccs3)(c3nccs3)C2c2cccc[n+]21", "note": "(stereo not drawn)", "values": [{"measurement": "Ki", "setting": "[2]", "value": 17, "unit": "nM"}]}]}
